How the values were obtained:
Mus musculus = test: Antinociceptive activity was determined using the mouse acetylcholine-induced abdominal constriction test followed by subcutaneous administration; assay type: functional; conditions: Abdomen, sc
Procedure, shortened: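 Mice received each compound by subcutaneous injection and were scored in the acetylcholine-induced abdominal constriction test. An ED50 in mg/kg was determined for each compound.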

[1] = target: Kappa-type opioid receptor (Cavia porcellus) (UniProt P41144); test: pKa value was measured against kOpioid receptor kappa 1
Procedure, shortened: (§1)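 pKa was found by titration of the compound at a sample concentration of 0.002 M in 10% methanol-water solvent.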

[2] = target: T1, Kappa-type opioid receptor (Homo sapiens, UniProt P41145); test: Kappa-opioid receptor agonist potency in vitro using rabbit vas deferens(LVD) preparation; assay type: functional, Oryctolagus cuniculus; conditions: target entry is the homologue from another species
Procedure, shortened: (§2)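 Isolated rabbit vas deferens (LVD) was used as an in vitro kappa-agonist bioassay. Potency is given as an IC50 in nM, the mean of two independent determinations, with individual values typically within ±10% of the mean. Compounds were tested as racemates.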

[3] = target: T1, Kappa-type opioid receptor; test: Opioid receptor kappa 1 agonist potency in vitro using rabbit vas deferens(LVD) preparation; assay type: functional, Oryctolagus cuniculus; conditions: target entry is the homologue from another species; procedure, shortened: as §2
[4] = target: Kappa-type opioid receptor (Cavia porcellus) (UniProt P41144); test: pKa value was measured against Opioid receptor kappa 1; procedure, shortened: as §1
[5] = target: Kappa-type opioid receptor (Cavia porcellus) (UniProt P41144); test: pKa value was measured against opioid receptor kappa; procedure, shortened: as §1
[6] = target: T1, Kappa-type opioid receptor; test: Opioid receptor kappa agonist potency in vitro using rabbit vas deferens(LVD) preparation; assay type: functional, Oryctolagus cuniculus; conditions: target entry is the homologue from another species; procedure, shortened: as §2

T1 sequence (P41145 whole entry): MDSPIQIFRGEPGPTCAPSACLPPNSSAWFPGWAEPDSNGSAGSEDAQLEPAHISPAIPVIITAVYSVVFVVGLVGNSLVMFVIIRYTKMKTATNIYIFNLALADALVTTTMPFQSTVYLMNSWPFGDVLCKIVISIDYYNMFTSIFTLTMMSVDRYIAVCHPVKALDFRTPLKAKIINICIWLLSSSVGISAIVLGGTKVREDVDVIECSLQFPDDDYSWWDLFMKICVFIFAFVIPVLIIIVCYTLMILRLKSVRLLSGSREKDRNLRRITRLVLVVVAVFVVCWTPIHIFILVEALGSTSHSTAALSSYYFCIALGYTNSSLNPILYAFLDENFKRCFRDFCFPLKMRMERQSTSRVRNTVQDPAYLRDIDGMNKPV
Sequence of Kappa-type opioid receptor (Cavia porcellus) (P41144 whole entry): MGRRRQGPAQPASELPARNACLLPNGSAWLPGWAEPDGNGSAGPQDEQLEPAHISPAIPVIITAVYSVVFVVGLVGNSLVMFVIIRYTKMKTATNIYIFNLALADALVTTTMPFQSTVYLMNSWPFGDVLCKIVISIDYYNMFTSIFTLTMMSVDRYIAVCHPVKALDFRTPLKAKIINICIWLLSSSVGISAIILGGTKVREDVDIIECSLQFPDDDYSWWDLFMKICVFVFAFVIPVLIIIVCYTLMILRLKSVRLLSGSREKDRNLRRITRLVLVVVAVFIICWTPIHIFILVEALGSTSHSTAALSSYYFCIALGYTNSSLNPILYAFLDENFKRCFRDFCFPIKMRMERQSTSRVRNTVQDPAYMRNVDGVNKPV

Compound	ED50 (Mus musculus) [mg/kg]	other results
O=C(Cc1ccc(Cl)c(Cl)c1)N1CCC[C@@H](O)[C@H]1CN1CCCC1	1.7	
O=C(Cc1ccc(Cl)c(Cl)c1)N1CCCCC1CN1CC=CCC1 (stereo unspecified)	0.009	
O=C(Cc1ccc(Cl)c(Cl)c1)N1CCCCC1CN1CCCC1 (stereo unspecified)	0.03	pKa [1]: 9; IC50 [2]: 11 nM
C=C1CCN(CC2CCCCN2C(=O)Cc2ccc(Cl)c(Cl)c2)CC1 (stereo unspecified)		IC50 [3]: 550 nM
COC(=O)/C=C1\CCN(CC2CCCCN2C(=O)Cc2ccc(Cl)c(Cl)c2)C1 (stereo unspecified)	6.6	
C[C@H]1CCC[C@@H](CN2CCCC2)N1C(=O)Cc1ccc(Cl)c(Cl)c1	0.034	
O=C(Cc1ccc(Cl)c(Cl)c1)N1CCCCC1CN1CCCCC1 (stereo unspecified)	0.24	
N#C/C=C1/CCN(CC2CCCCN2C(=O)Cc2ccc(Cl)c(Cl)c2)C1 (stereo unspecified)	0.19	IC50 [3]: 0.12 nM
COC(=O)C1=CCCN(CC2CCCCN2C(=O)Cc2ccc(Cl)c(Cl)c2)C1 (stereo unspecified)	0.41	
O=C(Cc1ccc(Cl)c(Cl)c1)N1CCCCC1CN1CC=CC1 (stereo unspecified)	0.04	IC50 [3]: 3.5 nM
O=C(Cc1ccc(Cl)c(Cl)c1)N1CCC[C@H](O)[C@H]1CN1CCCC1	3.6	
O=C1CCN(CC2CCCCN2C(=O)Cc2ccc(Cl)c(Cl)c2)CC1 (stereo unspecified)	> 10	
O=C1CCCN(C(=O)Cc2ccc(Cl)c(Cl)c2)C1CN1CCCC1 (stereo unspecified)	3.4	
O=C(Cc1ccc(Cl)c(Cl)c1)N1CCCCC1CN1CCC2(CC1)OCCO2 (stereo unspecified)	> 10	
O=C1CCN(CC2CCCCN2C(=O)Cc2ccc(Cl)c(Cl)c2)C1 (stereo unspecified)	0.06	pKa [4]: 5.3; IC50 [3]: 0.2 nM
C[C@@H]1CCC[C@@H](CN2CCCC2)N1C(=O)Cc1ccc(Cl)c(Cl)c1	0.4	
O=C1CC[C@@H](CN2CCCC2)N(C(=O)Cc2ccc(Cl)c(Cl)c2)C1	0.91	
O=C1CCN(C(=O)Cc2ccc(Cl)c(Cl)c2)C(CN2CCCC2)C1 (stereo unspecified)	0.018	

Compound	ED50 (Mus musculus) [mg/kg]	other results
O=C(Cc1ccc(Cl)c(Cl)c1)N1CCC2(CC1CN1CCCC1)SCCS2 (stereo unspecified)	0.025	
O=C(Cc1ccc(Cl)c(Cl)c1)N1CC[C@H](O)C[C@H]1CN1CCCC1	1.4	
O=C(Cc1ccc(Cl)c(Cl)c1)N1CC2(CC[C@H]1CN1CCCC1)OCCO2	1.1	
C=CCC1(CN2CCCC2)CCCCN1C(=O)Cc1ccc(Cl)c(Cl)c1 (stereo unspecified)	2.4	
N#C/C=C1\CCN(CC2CCCCN2C(=O)Cc2ccc(Cl)c(Cl)c2)C1 (stereo unspecified)	> 10	IC50 [3]: 690 nM
COC(=O)[C@@H]1CCN(C(=O)Cc2ccc(Cl)c(Cl)c2)[C@H](CN2CCCC2)C1	> 10	
COC(=O)[C@@H]1CCC[C@@H](CN2CCCC2)N1C(=O)Cc1ccc(Cl)c(Cl)c1	0.43	
NC(=O)[C@@H]1CCN(C(=O)Cc2ccc(Cl)c(Cl)c2)[C@H](CN2CCCC2)C1	> 10	
O=C(Cc1ccc(Cl)c(Cl)c1)N1CCC2(CC1CN1CCCC1)OCCO2 (stereo unspecified)	0.001	
CN(C)CC1CCCCN1C(=O)Cc1ccc(Cl)c(Cl)c1 (stereo unspecified)	0.064	IC50 [3]: 102 nM
O=C(Cc1ccc(Cl)c(Cl)c1)N1CCCCC1CN1CCC(O)C1 (stereo unspecified)	0.01	pKa [5]: 8.1
O=C(Cc1ccc(Cl)c(Cl)c1)N1[C@@H](CO)CCC[C@H]1CN1CCCC1		IC50 [6]: 2200 nM
O=C(Cc1ccc(Cl)c(Cl)c1)N1CC[C@@H](O)C[C@H]1CN1CCCC1	0.27	IC50 [3]: 120 nM
C=C1CCN(CC2CCCCN2C(=O)Cc2ccc(Cl)c(Cl)c2)C1 (stereo unspecified)	0.05	pKa [5]: 7.7
COC(=O)/C=C1/CCN(CC2CCCCN2C(=O)Cc2ccc(Cl)c(Cl)c2)C1 (stereo unspecified)	0.07	
O=C(Cc1ccc(Cl)c(Cl)c1)N1CCCCC1CN1CCCO1 (stereo unspecified)	0.38	
C=C1CCCN(C(=O)Cc2ccc(Cl)c(Cl)c2)C1CN1CCCC1 (stereo unspecified)	0.11	
